# Results reported in ChEMBL document CHEMBL3865805, “Discovery and antiplatelet activity of a selective PI3Kβ inhibitor (MIPS-9922)” (Eur J Med Chem, 2016).
# The source made the active and inactive calls. No cut-off for these calls is given here.
# Columns and labels:
# [1] = molecular target: T1, Phosphatidylinositol 4,5-bisphosphate 3-kinase catalytic subunit beta isoform (Homo sapiens, UniProt P42338); assay: Inhibition of PI3Kbeta (unknown origin) expressed in baculovirus-infected fall armyworm sf21 cells co-expressing p85 by kinase-glo luminescence assay
# How it was run: (§1)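 Recombinant p110 isoforms made by baculovirus in Sf21 cells. Kinase activity read by Kinase-Glo luminescence at 10 µM ATP. IC50 taken as the mean of at least two duplicate experiments.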
# Target sequence in this assay (P42338 whole entry, canonical isoform): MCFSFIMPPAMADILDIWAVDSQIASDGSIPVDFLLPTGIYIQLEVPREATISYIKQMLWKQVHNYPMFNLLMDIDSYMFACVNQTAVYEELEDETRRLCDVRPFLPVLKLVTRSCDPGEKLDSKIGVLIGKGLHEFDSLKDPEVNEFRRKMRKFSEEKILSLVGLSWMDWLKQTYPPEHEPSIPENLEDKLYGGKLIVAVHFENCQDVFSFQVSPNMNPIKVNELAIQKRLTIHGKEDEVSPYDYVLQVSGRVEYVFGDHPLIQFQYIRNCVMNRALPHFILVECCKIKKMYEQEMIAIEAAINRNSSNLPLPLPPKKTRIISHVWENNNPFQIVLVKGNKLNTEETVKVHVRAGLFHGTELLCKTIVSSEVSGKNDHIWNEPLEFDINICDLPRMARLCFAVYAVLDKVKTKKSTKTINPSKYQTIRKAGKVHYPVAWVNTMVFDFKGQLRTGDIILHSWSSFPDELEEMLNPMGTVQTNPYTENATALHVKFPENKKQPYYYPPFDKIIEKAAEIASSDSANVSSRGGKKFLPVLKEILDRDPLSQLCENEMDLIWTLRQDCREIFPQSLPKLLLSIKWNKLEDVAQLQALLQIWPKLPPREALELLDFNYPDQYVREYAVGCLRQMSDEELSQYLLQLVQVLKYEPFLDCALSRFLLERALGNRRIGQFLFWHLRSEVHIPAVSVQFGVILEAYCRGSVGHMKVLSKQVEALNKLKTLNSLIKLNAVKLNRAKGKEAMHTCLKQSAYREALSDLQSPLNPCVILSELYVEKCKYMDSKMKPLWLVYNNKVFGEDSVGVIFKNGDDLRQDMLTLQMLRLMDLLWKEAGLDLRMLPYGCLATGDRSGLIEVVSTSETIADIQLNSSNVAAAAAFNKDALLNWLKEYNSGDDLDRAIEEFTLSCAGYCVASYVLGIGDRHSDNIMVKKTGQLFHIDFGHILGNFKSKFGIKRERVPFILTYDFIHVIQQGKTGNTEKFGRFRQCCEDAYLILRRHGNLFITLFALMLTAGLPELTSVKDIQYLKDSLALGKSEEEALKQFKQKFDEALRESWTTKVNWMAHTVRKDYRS
# [2] = test system: Platelet; assay: […] activity in human washed platelets assessed as […] ADP-induced platelet aggregation at 10 to 1000 nM preincubated for 5 mins followed by ADP stimulation after 10 mins by light transmission aggregometric analysis; assay type: functional, cell-based
# [3] = molecular target: T1, Phosphatidylinositol 4,5-bisphosphate 3-kinase catalytic subunit beta isoform; assay: Inhibition of PI3Kbeta in human washed platelets assessed as suppression of ADP-induced platelet aggregation at 1 to 1000 nM preincubated for 5 mins followed by ADP stimulation after 10 mins by light transmission aggregometric analysis
# How it was run: (§2)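 Washed human platelets in a conventional aggregometer. Aggregation induced by ADP; IC50 taken from the dose-response curve.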
# Target sequence in this assay (P42338 whole entry, looked up, canonical isoform): as the sequence (P42338 whole entry, canonical isoform) above
# [4] = molecular target: T2, Phosphatidylinositol 4,5-bisphosphate 3-kinase catalytic subunit delta isoform (Homo sapiens, UniProt O00329); assay: Inhibition of PI3Kdelta (unknown origin) expressed in baculovirus-infected fall armyworm sf21 cells co-expressing p85 by kinase-glo luminescence assay; how it was run: as §1
# T2 sequence (O00329 whole entry): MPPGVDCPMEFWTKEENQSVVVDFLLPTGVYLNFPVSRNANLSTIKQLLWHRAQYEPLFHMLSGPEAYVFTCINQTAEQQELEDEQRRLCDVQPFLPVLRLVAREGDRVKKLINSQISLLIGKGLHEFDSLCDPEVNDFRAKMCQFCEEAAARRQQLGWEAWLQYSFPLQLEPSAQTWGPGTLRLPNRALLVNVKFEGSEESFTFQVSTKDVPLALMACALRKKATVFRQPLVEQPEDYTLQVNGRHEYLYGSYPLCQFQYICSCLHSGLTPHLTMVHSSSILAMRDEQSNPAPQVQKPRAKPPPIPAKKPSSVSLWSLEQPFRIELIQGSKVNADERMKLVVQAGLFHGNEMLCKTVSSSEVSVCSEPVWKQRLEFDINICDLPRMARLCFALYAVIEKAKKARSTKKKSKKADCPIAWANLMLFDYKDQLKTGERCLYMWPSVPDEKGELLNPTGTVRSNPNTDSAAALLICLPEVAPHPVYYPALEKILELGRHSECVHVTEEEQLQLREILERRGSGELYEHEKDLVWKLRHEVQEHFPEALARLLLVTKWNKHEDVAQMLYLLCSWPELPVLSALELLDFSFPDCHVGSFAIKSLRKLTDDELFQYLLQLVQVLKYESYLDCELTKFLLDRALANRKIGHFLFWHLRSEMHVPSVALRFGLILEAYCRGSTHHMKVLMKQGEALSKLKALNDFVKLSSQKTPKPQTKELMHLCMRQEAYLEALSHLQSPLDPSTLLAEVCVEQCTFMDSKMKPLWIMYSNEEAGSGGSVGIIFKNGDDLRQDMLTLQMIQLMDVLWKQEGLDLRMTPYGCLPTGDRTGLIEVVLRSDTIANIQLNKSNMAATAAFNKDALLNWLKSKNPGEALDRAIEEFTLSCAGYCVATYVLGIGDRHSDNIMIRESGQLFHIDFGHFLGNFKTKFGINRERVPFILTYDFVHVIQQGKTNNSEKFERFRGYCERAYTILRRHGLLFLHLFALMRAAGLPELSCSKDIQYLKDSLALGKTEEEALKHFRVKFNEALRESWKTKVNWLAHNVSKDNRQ
# [5] = Inhibition of PI3Kbeta in human washed platelets assessed as suppression of TRAP-induced platelet aggregation at 10 to 1000 nM preincubated for 5 mins followed by TRAP stimulation after 10 mins by light transmission aggregometric analysis
# [6] = Drug level in iv dosed rat serum after 60 mins by LC-MS analysis; assay type: ADME, organism-based; conditions: read-out: Drug uptake
# [7] = Drug level in iv dosed rat serum after 5 mins by LC-MS analysis; assay type: ADME, organism-based; conditions: read-out: Drug uptake
# [8] = test system: Platelet; assay: Antiplatelet activity against human washed platelets assessed as reduction in shear-induced stationary platelet adhesionto vWF matrix at 2 uM preincubated for 5 mins followed by blood perfusion after 4 mins; assay type: functional, cell-based
# How it was run: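 Human whole blood, anticoagulated, perfused over a vWf matrix at 1800 s^-1 for 4 min; stationary platelet adhesion scored. Vehicle DMSO 0.25% taken as 100%. Drug tested up to 5 µM. t test against 0.1 µM drug.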
# [9] = molecular target: T1, Phosphatidylinositol 4,5-bisphosphate 3-kinase catalytic subunit beta isoform; assay: Inhibition of PI3Kbeta in human washed platelets assessed as suppression of ADP-induced platelet aggregation at 0.5 uM preincubated for 5 mins followed by 25 uM ADP stimulation after 10 mins by light transmission aggregometric analysis
# How it was run: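 Washed human platelets in an aggregometer. Inhibitor at 0.5 µM. Aggregation induced by 5, 10 or 25 µM ADP; percent inhibition read.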
# Target sequence in this assay (P42338 whole entry, looked up, canonical isoform): as the sequence (P42338 whole entry, canonical isoform) above
# [10] = molecular target: T1, Phosphatidylinositol 4,5-bisphosphate 3-kinase catalytic subunit beta isoform; assay: Inhibition of PI3Kbeta in human washed platelets assessed as suppression of ADP-induced platelet aggregation preincubated for 5 mins followed by ADP stimulation after 10 mins by light transmission aggregometric analysis; how it was run: as §2
# Target sequence in this assay (P42338 whole entry, looked up, canonical isoform): as the sequence (P42338 whole entry, canonical isoform) above
Compound,IC50 [1],IC50 [4],other results
"O=C(C1CCCN1)N1CCC(c2nc(N3CCOCC3)nc(-n3c(C(F)F)nc4ccccc43)n2)CC1 (single isomer, unassigned)",2000 nM,–,–
NC1CCN(c2nc(N3CCOCC3)nc(-n3c(C(F)F)nc4ccccc43)n2)CC1,955 nM,–,–
NCCCC[C@H](N)C(=O)N1CCN(c2nc(N3CCOCC3)nc(-n3c(C(F)F)nc4ccccc43)n2)CC1,–,–,Activity [2]: Active
C[C@H](N)C(=O)N1CCN(c2nc(N3CCOCC3)nc(-n3c(C(F)F)nc4ccccc43)n2)CC1,–,–,inhibition [3]: Active
NCC(=O)NC1CCN(c2nc(N3CCOCC3)nc(-n3c(C(F)F)nc4ccccc43)n2)CC1,1330 nM,–,–
NCC(=O)NC1CCCN(c2nc(N3CCOCC3)nc(-n3c(C(F)F)nc4ccccc43)n2)C1 (stereo not drawn),1210 nM,–,–
O=C(C1CCNCC1)N1CCN(c2nc(N3CCOCC3)nc(-n3c(C(F)F)nc4ccccc43)n2)CC1,3210 nM,330 nM,–
NCCC1CCN(c2nc(N3CCOCC3)nc(-n3c(C(F)F)nc4ccccc43)n2)CC1,190 nM,1000 nM,inhibition [3]: Active; inhibition [5]: Active
C[C@H](N)C(=O)N1CCC(c2nc(N3CCOCC3)nc(-n3c(C(F)F)nc4ccccc43)n2)CC1,540 nM,1090 nM,–
FC(F)c1nc2ccccc2n1-c1nc(NC2CCNCC2)nc(N2CCOCC2)n1,2110 nM,–,–
CC(C)C[C@H](N)CC(=O)N1CCN(c2nc(N3CCOCC3)nc(-n3c(C(F)F)nc4ccccc43)n2)CC1,> 10000 nM,9100 nM,–
NCC(=O)N1CCC(Nc2nc(N3CCOCC3)nc(-n3c(C(F)F)nc4ccccc43)n2)CC1,1060 nM,–,–
Cc1cc(C(C)Nc2ccccc2)c2nc(N3CCOCC3)cc(=O)n2c1 (stereo not drawn),–,–,concentration at 1 h [6]: 200 nM; concentration at 5 min [7]: 2000 nM; inhibition [8]: Active; inhibition [9]: Active
N[C@@H](CC(=O)N1CCN(c2nc(N3CCOCC3)nc(-n3c(C(F)F)nc4ccccc43)n2)CC1)c1ccccc1,1800 nM,17000 nM,–
NCC(=O)NCC1CCN(c2nc(N3CCOCC3)nc(-n3c(C(F)F)nc4ccccc43)n2)CC1,428 nM,–,–
O=C([C@H]1CCCN1)N1CCN(c2nc(N3CCOCC3)nc(-n3c(C(F)F)nc4ccccc43)n2)CC1,36 nM,12 nM,inhibition [10]: Dose-dependent effect; inhibition [5]: Active
NC1CCCN(c2nc(N3CCOCC3)nc(-n3c(C(F)F)nc4ccccc43)n2)C1 (stereo not drawn),554 nM,–,–
NCC(=O)N1CCC(c2nc(N3CCOCC3)nc(-n3c(C(F)F)nc4ccccc43)n2)CC1,360 nM,120 nM,–
O=C([C@@H]1CCCN1)N1CCN(c2nc(N3CCOCC3)nc(-n3c(C(F)F)nc4ccccc43)n2)CC1,–,–,inhibition [10]: Dose-dependent effect; inhibition [5]: Active
C[C@@H](N)C(=O)N1CCC(c2nc(N3CCOCC3)nc(-n3c(C(F)F)nc4ccccc43)n2)CC1,3200 nM,740 nM,–
CC(=O)NC1CCN(c2nc(N3CCOCC3)nc(-n3c(C(F)F)nc4ccccc43)n2)CC1,521 nM,–,–
NCC1CCN(c2nc(N3CCOCC3)nc(-n3c(C(F)F)nc4ccccc43)n2)CC1,811 nM,–,–
